Test results taken from ChEMBL document CHEMBL1131066, “2-Substituted aminopyrido[2,3-d]pyrimidin-7(8H)-ones. structure-activity relationships against selected tyrosine kinases and in vitro and in vivo anticancer activity” (J Med Chem, 1998).
Where “and” joins values, the source holds several entries; their conditions need not be identical. Equal values may be shown once.

Columns and labels:
Mus musculus [1] = assay: Difference in days for treated (T) and control (C) PDGF-transfected mouse fibroblast tumors to reach 750 mg in mice at 100 mg/kg peroral dose, days 1-15 administration; format: functional; conditions: route intraperitoneal, in the assay text read “intraperitoneal” for “peroral”
Procedure, shortened: (§1)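 Nude mice (NCr nu/nu), 18–22 g, 6–8 per group, randomized and implanted with serially passaged tumor fragments in the right axilla on day 0. Dosed by average cage weight. Vehicle was 50 mM sodium lactate buffer, pH 4.0, or a 0.5% methyl cellulose suspension for one compound. Cisplatin was given in saline. T − C is the difference in days for treated and control tumors to reach 750 mg.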

[2] = biological target: T1, Platelet-derived growth factor receptor (PDGFr) (Rattus norvegicus, UniProt P20786+Q05030); assay: Inhibition of Platelet-derived growth factor receptor autophosphorylation in C6 cells; format: functional, cell-based
Procedure, shortened: (§2)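 Serum-starved 24 h (C6 rat glioma; PDGF-B-transfected NIH3T3), incubated 2 h with a range of concentrations, then stimulated 5 min with 25 ng/mL PDGF-BB. Lysates or immunoprecipitates Western blotted with antiphosphotyrosine antibody, ECL detection. IC50.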

HT-29 [3] = assay: Net reduction in tumor burden between first and last treatments of HT-29 cell tumors in mice at 200 mg/kg ip dose, days 15-29 administration; format: functional, Mus musculus; conditions: route intraperitoneal
Procedure, shortened: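 NCr nu/nu nude mice (18–22 g, 6–8 per group, randomized) had tumor fragments, kept by serial passage in nude mice, implanted in the right axilla on day 0. Mice were dosed by average cage weight on the listed days, over a range from toxic to ineffective doses. Vehicle was 50 mM sodium lactate pH 4.0 or 0.5% methyl cellulose suspension. Net log cell kill was taken between first and last treatments.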

C6 [4] = assay: (§3) Inhibition of C6 cell proliferation in sulforhodamine B assay; format: functional, cell-based, Rattus norvegicus; conditions: Rattus norvegicus, C6
Procedure, shortened: (§4)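 C6 rat glioma cells (F10 Ham's, 15% horse serum, 2.5% fetal calf serum) seeded and allowed 24 h to attach, then given serial 2-fold compound dilutions; 4 d at 37 °C, 5% CO2; growth read by sulforhodamine B staining. IC50; mean of two experiments, each in triplicate.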

SK-OV-3 [5] = assay: Weight change of SK-OV-3 cell tumors in mice at 200 mg/kg peroral dose, days 20-34 administration; format: functional; conditions: route intraperitoneal, in the assay text read “intraperitoneal” for “peroral”
C6 [6] = assay: C6 cell growth in soft agar with discontinued treatment; format: functional, cell-based, Rattus norvegicus; conditions: Rattus norvegicus, C6
Procedure, shortened: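 C6 rat glioma cells given 3-day exposure to a concentration series, then washed free of inhibitor and plated in drug-free soft agar; colonies stained and counted after two weeks. IC50; mean of two experiments, each in duplicate.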

C6 [7] = assay: C6 glioma cell growth in soft agar with continuous treatment; format: functional, cell-based; conditions: Rattus norvegicus
Procedure, shortened: (§5)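 C6 rat glioma cells (F10 Ham's with 15% horse serum, 2.5% fetal calf serum) exposed 3 days to a concentration series, then plated in soft agar with compound still present at the same concentration; colonies stained and counted after two weeks. IC50; mean of two experiments, each in duplicate.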

[8] = biological target: Epidermal growth factor receptor (Homo sapiens, UniProt P00533); assay: Inhibitory concentration was evaluated against epidermal growth factor receptor (EGFr) tyrosine kinase
C6 [9] = assay: C6 cell growth in soft agar with continuous treatment; format: functional, cell-based, Rattus norvegicus; conditions: Rattus norvegicus, C6; procedure, shortened: as §5
Mus musculus [10] = assay: Net reduction in tumor burden between the first and last treatments of PDGF-transfected fibroblast cells in mice at 100 mg/kg intraperitoneal dose, days 1-15 administration
COLO 205 [11] = assay: Difference in days for treated (T) and control (C) COLO 205 cell tumors to reach 750 mg in mice at 200 mg/kg ip dose, days 14-28 administration; format: functional, Mus musculus; conditions: route intraperitoneal; procedure, shortened: as §1
[12] = biological target: Proto-oncogene tyrosine-protein kinase Src (Homo sapiens, UniProt P12931); assay: Inhibition of c-Src tyrosine kinase
Procedure, shortened: (§6)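 Recombinant kinases (PDGFr-β, FGFr-1, c-Src), enzyme inhibition IC50. Mean of at least two separate determinations, each done in triplicate; replicate values typically varied under 30%.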

[13] = biological target: Proto-oncogene tyrosine-protein kinase Src (Gallus gallus, UniProt P00523); assay: Inhibition of avian c-Src tyrosine kinase
C6 [14] = assay: as §3; format: functional, cell-based; conditions: Rattus norvegicus; procedure, shortened: as §4
[15] = biological target: T1, Platelet-derived growth factor receptor (PDGFr); assay: Inhibition of PDGF-induced autophosphorylation of PDGF-R in C6 cells
SK-OV-3 [16] = assay: Difference in days for treated (T) and control (C) SKOV-3 cell tumors to reach 750 mg in mice at 200 mg/kg ip dose, days 20-34 administration; format: functional; conditions: route intraperitoneal; procedure, shortened: as §1
C6 [17] = assay: Difference in days for treated (T) and control (C) C6 glioma cell tumors to reach 750 mg in mice at 100 mg/kg peroral dose, days 1-15 administration; format: functional, Mus musculus; conditions: route oral; procedure, shortened: as §1
[18] = biological target: T2, Platelet-derived growth factor receptor beta (Mus musculus, UniProt P05622); assay: Inhibitory concentration was evaluated against Platelet-derived growth factor receptor beta (PDGFr) tyrosine kinase
HT-29 [19] = assay: Weight change of HT-29 cell tumors in mice at 200 mg/kg ip dose, days 15-29 administration; format: functional, Mus musculus; conditions: route intraperitoneal
Procedure, shortened: (§7)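 Tumor-bearing nude mice (NCr nu/nu, 18–22 g, 6–8 per group) were implanted in the right axilla with tumor fragments on day 0 and dosed by average cage weight. Vehicle was 50 mM sodium lactate pH 4.0, or 0.5% methyl cellulose suspension; cisplatin was given in saline. Host body weight change is given as the maximum treatment-related weight loss.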

[20] = biological target: T2, Platelet-derived growth factor receptor beta; assay: Inhibition of Platelet-derived growth factor receptor (PDGFr); procedure, shortened: as §6
COLO 205 [21] = assay: Weight change of COLO 205 cell tumors in mice at 200 mg/kg ip dose, days 14-28 administration; format: functional, Mus musculus; conditions: route intraperitoneal; procedure, shortened: as §7
NIH3T3 = assay: Inhibition of NIH3T3 proliferation by sulforhodamine B assay; format: functional, cell-based, Mus musculus; conditions: nih3t3
HT-29 [22] = assay: Difference in days for treated (T) and control (C) HT-29 cell tumors to reach 750 mg in mice at 200 mg/kg ip dose, days 15-29 administration; format: functional, Mus musculus; conditions: route intraperitoneal; procedure, shortened: as §1
C6 [23] = assay: C6 glioma cell growth in soft agar with discontinued treatment; format: functional, cell-based; conditions: Rattus norvegicus
Procedure, shortened: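 C6 rat glioma cells (F10 Ham's, 15% horse serum, 2.5% fetal calf serum) exposed to a range of concentrations for 3 days, washed free of inhibitor, plated in drug-free soft agar. Colonies stained and counted after two weeks. IC50; mean of two experiments, each in duplicate.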

[24] = biological target: T3, Platelet-derived growth factor receptor (Mus musculus, UniProt P05622+P26618); assay: (§8) Inhibition of Platelet-derived growth factor receptor autophosphorylation in NIH3T3 cells; format: functional, cell-based; procedure, shortened: as §2
[25] = biological target: T3, Platelet-derived growth factor receptor; assay: as §8; format: functional, cell-based; procedure, shortened: as §2; remark: listed apart in the source
C6 [26] = assay: Weight change of C6 glioma tumor cells in mice at 100 mg/kg peroral dose, days 1-15 administration; format: functional, organism-based; parameters: dose 100 mg/kg; conditions: Mus musculus; procedure, shortened: as §7

T2 sequence (P05622 whole entry): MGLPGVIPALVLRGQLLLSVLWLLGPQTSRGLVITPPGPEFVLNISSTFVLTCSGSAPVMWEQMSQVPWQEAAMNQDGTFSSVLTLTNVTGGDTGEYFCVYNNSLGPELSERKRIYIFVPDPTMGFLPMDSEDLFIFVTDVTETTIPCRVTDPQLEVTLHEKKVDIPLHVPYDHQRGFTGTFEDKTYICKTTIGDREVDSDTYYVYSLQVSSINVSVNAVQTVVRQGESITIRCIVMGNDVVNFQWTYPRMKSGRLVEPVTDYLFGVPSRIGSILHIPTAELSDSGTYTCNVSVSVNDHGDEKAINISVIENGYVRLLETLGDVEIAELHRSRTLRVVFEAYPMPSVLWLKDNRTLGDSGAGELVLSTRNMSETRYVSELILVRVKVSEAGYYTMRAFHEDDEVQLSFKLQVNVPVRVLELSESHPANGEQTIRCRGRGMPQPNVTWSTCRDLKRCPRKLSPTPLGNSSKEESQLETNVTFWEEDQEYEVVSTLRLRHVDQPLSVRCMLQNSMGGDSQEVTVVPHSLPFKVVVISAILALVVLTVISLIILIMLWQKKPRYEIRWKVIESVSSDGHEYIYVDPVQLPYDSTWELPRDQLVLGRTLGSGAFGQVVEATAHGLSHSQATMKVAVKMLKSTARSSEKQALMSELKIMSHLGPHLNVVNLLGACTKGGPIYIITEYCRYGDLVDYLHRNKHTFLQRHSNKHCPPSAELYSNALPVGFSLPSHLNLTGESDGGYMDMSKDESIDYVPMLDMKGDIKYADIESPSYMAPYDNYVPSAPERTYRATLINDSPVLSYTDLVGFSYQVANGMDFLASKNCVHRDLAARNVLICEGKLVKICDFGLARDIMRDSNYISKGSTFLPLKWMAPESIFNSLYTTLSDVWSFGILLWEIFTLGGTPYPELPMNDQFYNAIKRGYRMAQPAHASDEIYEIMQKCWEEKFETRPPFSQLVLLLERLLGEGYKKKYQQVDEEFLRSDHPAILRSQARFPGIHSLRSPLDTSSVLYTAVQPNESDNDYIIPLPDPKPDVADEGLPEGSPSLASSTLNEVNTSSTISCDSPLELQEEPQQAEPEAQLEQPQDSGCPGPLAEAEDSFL
Sequence of Proto-oncogene tyrosine-protein kinase Src (Homo sapiens, UniProt P12931) (P12931 2-536 limits assumed): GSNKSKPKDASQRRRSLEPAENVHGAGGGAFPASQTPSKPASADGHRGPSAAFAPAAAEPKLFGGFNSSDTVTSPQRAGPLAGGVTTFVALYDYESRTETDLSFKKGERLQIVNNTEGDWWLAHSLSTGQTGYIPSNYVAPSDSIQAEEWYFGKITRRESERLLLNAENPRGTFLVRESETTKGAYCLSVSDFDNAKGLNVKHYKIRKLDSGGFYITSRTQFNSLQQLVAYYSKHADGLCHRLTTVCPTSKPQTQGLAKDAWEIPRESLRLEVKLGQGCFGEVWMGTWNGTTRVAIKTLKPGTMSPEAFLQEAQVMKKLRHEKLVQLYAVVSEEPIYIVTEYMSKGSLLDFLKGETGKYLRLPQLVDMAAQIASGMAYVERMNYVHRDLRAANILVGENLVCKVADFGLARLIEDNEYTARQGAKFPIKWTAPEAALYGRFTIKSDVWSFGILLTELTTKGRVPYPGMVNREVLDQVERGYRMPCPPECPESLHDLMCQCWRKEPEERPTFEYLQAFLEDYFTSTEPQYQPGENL
Sequence of Epidermal growth factor receptor (P00533 whole entry): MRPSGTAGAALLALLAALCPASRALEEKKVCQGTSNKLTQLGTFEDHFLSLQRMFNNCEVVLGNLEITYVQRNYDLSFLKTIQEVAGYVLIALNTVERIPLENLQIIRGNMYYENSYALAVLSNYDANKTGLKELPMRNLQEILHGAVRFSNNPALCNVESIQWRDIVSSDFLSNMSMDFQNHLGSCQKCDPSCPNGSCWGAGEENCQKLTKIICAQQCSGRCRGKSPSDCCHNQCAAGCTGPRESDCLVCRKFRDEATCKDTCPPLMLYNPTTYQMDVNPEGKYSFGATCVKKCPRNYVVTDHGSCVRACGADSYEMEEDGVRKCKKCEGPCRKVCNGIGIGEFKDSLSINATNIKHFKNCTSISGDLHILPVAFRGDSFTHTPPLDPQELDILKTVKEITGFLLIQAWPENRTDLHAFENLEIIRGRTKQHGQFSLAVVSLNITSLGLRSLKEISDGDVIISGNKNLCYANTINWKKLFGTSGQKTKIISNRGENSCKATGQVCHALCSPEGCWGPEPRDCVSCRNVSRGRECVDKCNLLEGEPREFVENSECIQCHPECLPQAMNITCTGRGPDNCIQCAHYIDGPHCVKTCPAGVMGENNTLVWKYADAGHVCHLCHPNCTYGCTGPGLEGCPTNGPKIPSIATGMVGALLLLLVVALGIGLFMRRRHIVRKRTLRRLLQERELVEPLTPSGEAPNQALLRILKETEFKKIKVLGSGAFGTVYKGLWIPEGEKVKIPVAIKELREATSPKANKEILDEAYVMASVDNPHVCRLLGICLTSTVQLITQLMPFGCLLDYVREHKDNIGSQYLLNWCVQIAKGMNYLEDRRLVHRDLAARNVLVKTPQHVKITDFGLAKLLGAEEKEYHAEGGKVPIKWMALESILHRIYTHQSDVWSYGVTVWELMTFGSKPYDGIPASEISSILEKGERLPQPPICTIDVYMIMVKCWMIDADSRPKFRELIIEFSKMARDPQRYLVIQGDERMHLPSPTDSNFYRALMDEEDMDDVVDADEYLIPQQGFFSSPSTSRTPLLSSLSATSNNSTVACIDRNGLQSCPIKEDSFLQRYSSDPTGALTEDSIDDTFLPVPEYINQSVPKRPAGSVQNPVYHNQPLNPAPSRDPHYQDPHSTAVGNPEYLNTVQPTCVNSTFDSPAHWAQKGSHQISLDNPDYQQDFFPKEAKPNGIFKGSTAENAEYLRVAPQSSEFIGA

SMILES: Cn1c(=O)c(-c2c(Cl)cccc2Cl)cc2cnc(Nc3ccccc3)nc21
- T-C (Mus musculus [1]): 1.7 days
- IC50 [2]: 38 nM
- Net cell kill (HT-29 [3]): -0.5 log10
- IC50 (C6 [4]): 1800 nM
- Weight change (SK-OV-3 [5]): -2 g
- IC50 (C6 [6]): 2900 nM
- IC50 (C6 [7]): 1100 nM
- IC50 [8]: 260 nM
- IC50 (C6 [9]): 1100 nM
- Net cell kill (Mus musculus [10]): -2.1 log10
- T-C (COLO 205 [11]): -3.2 days
- IC50 [12]: 17 nM
- IC50 [13]: 20 nM
- IC50 (C6 [14]): 1800 nM
- IC50 [15]: 38 nM
- T-C (SK-OV-3 [16]): -0.4 days
- T-C (C6 [17]): -1.1 days
- IC50 [18]: 400 nM
- Weight change (HT-29 [19]): -2 g
- IC50 [20]: 400 nM
- Weight change (COLO 205 [21]): -2 g
- IC50 (NIH3T3): 105 nM and 410 nM
- T-C (HT-29 [22]): 1.1 days
- IC50 (C6 [23]): 2900 nM
- IC50 [24]: 20 nM
- IC50 [25]: 20 nM
- Weight change (C6 [26]): Weight gain
